ChEMBL document CHEMBL3124843, “Synthesis, cytostatic, antimicrobial, and anti-HCV activity of 6-substituted 7-(het)aryl-7-deazapurine ribonucleosides” (J Med Chem, 2014)
Activity calls are given as the source filed them. How the calls were made is not given here.

What was measured:
HepG2 = assay: Antiproliferative activity against human HepG2 cells after 72 hrs by XTT assay; type: functional, cell-based; conditions: HepG2, 72 h
Candida albicans = assay: Antifungal activity against Candida albicans after 48 hrs; type: functional, organism-based
A549 = assay: Cytostatic activity against human A549 cells after 72 hrs by MTT assay; type: functional, cell-based; conditions: A549, 72 h
Method in brief: (§1)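 IC50 is the concentration that cuts cell growth by 50%, read by quantitative metabolic MTT staining after a 3-day treatment. The resistant sublines were made by raising the concentration of the cytotoxic drug step by step. CEM-DNR-bulk (daunorubicin-selected) stably overexpresses mrp-1. K562-TAX (paclitaxel-selected) expresses only mdr-1. HCT116p53−/− carries null p53 alleles. BJ and MRC-5 are nonmalignant fibroblasts.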

Hepatitis C virus [1] = assay: Antiviral activity against Hepatitis C virus subtype 1b infected in human HuH7 cells; type: functional, organism-based, Hepacivirus hominis; conditions: genotype 1b, Huh-7
HCT-116 [2] = assay: Cytostatic activity against human HCT116 cells after 72 hrs by MTT assay; type: functional, cell-based; conditions: HCT-116, 72 h; method in brief: as §1
Pseudomonas aeruginosa [3] = assay: Antibacterial activity against Pseudomonas aeruginosa CCM 3955 after 24 hrs; type: functional, organism-based
[4] = Antiproliferative activity against human HeLaS3 cells after 72 hrs by XTT assay; type: functional, cell-based; conditions: HeLa S3, 72 h
Method in brief: (§2)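 Antiproliferative test on HL-60 promyelocytic leukemia and HeLa S3 cervical carcinoma cells growing in liquid suspension.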

CCRF-CEM = assay: Cytostatic activity against human CCRF-CEM cells after 72 hrs by MTT assay; type: functional, cell-based; method in brief: as §1
Hepatitis C virus [5] = assay: Antiviral activity against Hepatitis C virus subtype 2a infected in human HuH7 cells; type: functional, organism-based, Hepacivirus hominis; conditions: genotype 2a, Huh-7
Candida tropicalis = assay: Antifungal activity against Candida tropicalis after 48 hrs; type: functional, organism-based
[6] = Cytotoxicity against human HuH7 cells infected with Hepatitis C virus subtype 2a; type: cell-based, Huh-7
Pseudomonas aeruginosa [7] = assay: Antibacterial activity against multi-resistant Pseudomonas aeruginosa A/16575 after 24 hrs; type: functional, organism-based
[8] = test system: Staphylococcus haemolyticus; assay: Antibacterial activity against methicillin-resistant Staphylococcus haemolyticus A/16568 after 24 hrs; type: functional, organism-based
K562 [9] = assay: Cytostatic activity against human K562 cells after 72 hrs by MTT assay; type: functional, cell-based; conditions: K562, 72 h; method in brief: as §1
Candida parapsilosis = assay: Antifungal activity against Candida parapsilosis after 48 hrs; type: functional, organism-based
Escherichia coli [10] = assay: Antibacterial activity against Escherichia coli CCM 3954 after 24 hrs; type: functional, organism-based
HL-60 = assay: Antiproliferative activity against human HL60 cells after 72 hrs by XTT assay; type: functional, cell-based; conditions: HL-60, 72 h; method in brief: as §2
Staphylococcus aureus [11] = assay: Antibacterial activity against methicillin-resistant Staphylococcus aureus MRSA 4591 after 24 hrs; type: functional, organism-based
K562 [12] = assay: Cytostatic activity against paclitaxel-resistant human K562 cells after 72 hrs by MTT assay; type: functional, cell-based; conditions: K562, 72 h; method in brief: as §1
MRC5 = assay: Cytostatic activity against human MRC5 cells after 72 hrs by MTT assay; type: ADME, cell-based; conditions: MRC5, 72 h; method in brief: as §1
Enterococcus faecalis = assay: Antibacterial activity against Enterococcus faecalis CCM 4224 after 24 hrs; type: functional, organism-based
[13] = Cytostatic activity against human CEM-DNR-bulk cells after 72 hrs by MTT assay; type: functional, cell-based; method in brief: as §1
Pichia kudriavzevii = assay: Antifungal activity against Candida crusei after 48 hrs; type: functional, organism-based
BJ = assay: Cytostatic activity against human BJ cells after 72 hrs by MTT assay; type: ADME, cell-based; method in brief: as §1
Escherichia coli [14] = assay: Antibacterial activity against multi-resistant Escherichia coli C/16702 after 24 hrs; type: functional, organism-based
HCT-116 [15] = assay: Cytostatic activity against p53-deficient human HCT116 cells after 72 hrs by MTT assay; type: functional, cell-based; conditions: HCT-116, 72 h; method in brief: as §1
[16] = Cytotoxicity against human HuH7 cells infected with Hepatitis C virus subtype 1b; type: cell-based, Huh-7
Staphylococcus aureus [17] = assay: Antibacterial activity against Staphylococcus aureus CCM 3953 after 24 hrs; type: functional, organism-based

Row | SMILES | IC50 (HepG2) | Activity (Candida albicans) | IC50 (A549) | EC50 (Hepatitis C virus [1]) | IC50 (HCT-116 [2]) | Activity (Pseudomonas aeruginosa [3]) | IC50 [4] | IC50 (CCRF-CEM) | EC50 (Hepatitis C virus [5]) | Activity (Candida tropicalis) | CC50 [6] | Activity (Pseudomonas aeruginosa [7]) | Activity [8] | IC50 (K562 [9]) | Activity (Candida parapsilosis) | Activity (Escherichia coli [10]) | IC50 (HL-60) | Activity (Staphylococcus aureus [11]) | IC50 (K562 [12]) | IC50 (MRC5) | further results
1 | COc1ncnc2c1c(-c1cc3ccccc3o1)cn2[C@@H]1O[C@H](CO)[C@@H](O)[C@H]1O | > 20 µM | inactive | 17.7 µM | 2.64 µM | 13.8 µM | inactive | 9.24 µM | 5.37 µM | 10.2 µM | inactive | > 44 µM | inactive | inactive | 20.9 µM | inactive | inactive | 4.47 µM | inactive | 13.1 µM | 65.6 µM | Activity (Enterococcus faecalis): inactive; IC50 [13]: 10.8 µM; Activity (Pichia kudriavzevii): inactive; IC50 (BJ): 22.4 µM; Activity (Escherichia coli [14]): inactive; IC50 (HCT-116 [15]): 14.5 µM; CC50 [16]: > 44 µM; Activity (Staphylococcus aureus [17]): inactive
2 | Nc1nc2c(c(-c3ccoc3)cn2[C@@H]2O[C@H](CO)[C@@H](O)[C@H]2O)c(=O)[nH]1 | > 20 µM | inactive | > 20 µM | 25.7 µM | 14.2 µM | inactive | 10.7 µM | 17.9 µM | 40.7 µM | inactive | > 44 µM | inactive | inactive | 19.6 µM | inactive | inactive | > 15 µM | inactive | 12.5 µM | 86.1 µM | Activity (Enterococcus faecalis): inactive; IC50 [13]: 15 µM; Activity (Pichia kudriavzevii): inactive; IC50 (BJ): 21.5 µM; Activity (Escherichia coli [14]): inactive; IC50 (HCT-116 [15]): 17.6 µM; CC50 [16]: > 44 µM; Activity (Staphylococcus aureus [17]): inactive
3 | Nc1nc(N)c2c(-c3ccsc3)cn([C@@H]3O[C@H](CO)[C@@H](O)[C@H]3O)c2n1 | > 20 µM | inactive | > 100 µM | > 44 µM | > 20 µM | inactive | > 20 µM | > 20 µM | > 44 µM | inactive | > 44 µM | inactive | inactive | > 20 µM | inactive | inactive | > 20 µM | inactive | > 20 µM | > 100 µM | Activity (Enterococcus faecalis): inactive; IC50 [13]: > 20 µM; Activity (Pichia kudriavzevii): inactive; IC50 (BJ): > 100 µM; Activity (Escherichia coli [14]): inactive; IC50 (HCT-116 [15]): > 20 µM; CC50 [16]: > 44 µM; Activity (Staphylococcus aureus [17]): inactive
4 | CSc1ncnc2c1c(-c1ccccc1)cn2[C@@H]1O[C@H](CO)[C@@H](O)[C@H]1O | > 20 µM | inactive | > 20 µM | 23.3 µM | > 20 µM | inactive | > 20 µM | > 20 µM | > 44 µM | inactive | > 44 µM | inactive | inactive | > 20 µM | inactive | inactive | > 20 µM | inactive | > 20 µM | > 100 µM | Activity (Enterococcus faecalis): inactive; IC50 [13]: > 20 µM; Activity (Pichia kudriavzevii): inactive; IC50 (BJ): > 100 µM; Activity (Escherichia coli [14]): inactive; IC50 (HCT-116 [15]): > 20 µM; CC50 [16]: > 44 µM; Activity (Staphylococcus aureus [17]): inactive
5 | CN(C)c1ncnc2c1c(-c1ccccc1)cn2[C@@H]1O[C@H](CO)[C@@H](O)[C@H]1O | > 20 µM | inactive | > 100 µM | 26.9 µM | > 20 µM | inactive | > 20 µM | > 20 µM | > 44 µM | inactive | > 44 µM | inactive | inactive | > 20 µM | inactive | inactive | > 20 µM | inactive | > 20 µM | > 100 µM | Activity (Enterococcus faecalis): inactive; IC50 [13]: > 20 µM; Activity (Pichia kudriavzevii): inactive; IC50 (BJ): > 100 µM; Activity (Escherichia coli [14]): inactive; IC50 (HCT-116 [15]): > 20 µM; CC50 [16]: > 44 µM; Activity (Staphylococcus aureus [17]): inactive
